ChEMBL document CHEMBL1148955, “Chemical constituents from the Colombian medicinal plant Maytenus laevis” (2004)
Activity calls are given as the source filed them. The calls are words filed in the database; no cut-off is given here.

Experiments:
PBMC [1] = assay: Induction of IL10 production in human PBMC at 10 ug/ml after 48 hrs by ELISA; type: functional, cell-based
Procedure, shortened: (§1)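 PBMCs were isolated from heparinized venous blood by Ficoll-Hypaque density gradient centrifugation. Cells were cultured at 1 × 10^6/mL in RPMI 1640 with 10% fetal calf serum, with or without compound at 1 or 10 µg/mL, for 48 h at 37 °C. Cytokines in the culture supernatants were measured by commercial ELISA kits.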

PBMC [2] = assay: Induction of IL12 production in human PBMC at 10 ug/ml after 48 hrs by ELISA; type: functional; procedure, shortened: as §1
PBMC [3] = assay: Induction of IL12 production in human PBMC at 1 ug/ml after 48 hrs by ELISA; type: functional; procedure, shortened: as §1
PBMC [4] = assay: Induction of TNFalpha production in human PBMC at 1 ug/ml after 48 hrs by ELISA; type: functional; procedure, shortened: as §1
PBMC [5] = assay: Induction of IL4 production in human PBMC at 10 ug/ml after 48 hrs by ELISA; type: functional, cell-based; procedure, shortened: as §1
PBMC [6] = assay: Induction of IL6 production in human PBMC at 10 ug/ml after 48 hrs by ELISA; type: functional; procedure, shortened: as §1
PBMC [7] = assay: Induction of IL10 production in human PBMC at 1 ug/ml after 48 hrs by ELISA; type: functional, cell-based; procedure, shortened: as §1
PBMC [8] = assay: Induction of IFN-gamma production in human PBMC at 1 ug/ml after 48 hrs by ELISA; type: functional, cell-based; procedure, shortened: as §1
PBMC [9] = assay: Induction of IL6 production in human PBMC at 1 ug/ml after 48 hrs by ELISA; type: functional; procedure, shortened: as §1
PBMC [10] = assay: Induction of IFN-gamma production in human PBMC at 10 ug/ml after 48 hrs by ELISA; type: functional, cell-based; procedure, shortened: as §1
PBMC [11] = assay: Induction of IL4 production in human PBMC at 1 ug/ml after 48 hrs by ELISA; type: functional, cell-based; procedure, shortened: as §1
PBMC [12] = assay: Induction of TNFalpha production in human PBMC at 10 ug/ml after 48 hrs by ELISA; type: functional; procedure, shortened: as §1

SMILES | Activity (PBMC [1]) | Activity (PBMC [2]) | Activity (PBMC [3]) | Activity (PBMC [4]) | Activity (PBMC [5]) | Activity (PBMC [6]) | Activity (PBMC [7]) | Activity (PBMC [8]) | Activity (PBMC [9]) | Activity (PBMC [10]) | Activity (PBMC [11]) | Activity (PBMC [12])
COc1ccc(C(=O)O[C@@H]2C[C@](C)(O)[C@H]3[C@H](O[C@@H]4O[C@H](CO)[C@@H](O)[C@H](O)[C@H]4O)OC=C[C@H]32)cc1OC | inactive | <7.8 pg/mL | 27.2 pg/mL | 12.6 pg/mL | inactive | 38.1 pg/mL | inactive | inactive | 849.5 pg/mL | inactive | inactive | <7.8 pg/mL
CC(=O)OC[C@]12[C@H](OC(C)=O)[C@H](OC(C)=O)[C@@H]3[C@@H](OC(=O)c4ccccc4)[C@@]14O[C@@]3(C)COC(=O)c1cccnc1C(C)C(C)C(=O)O[C@@H]([C@H](OC(C)=O)[C@@H]2OC(=O)c1ccccc1)[C@]4(C)O (stereo partly specified) | inactive | <7.8 pg/mL | 17.3 pg/mL | 26.7 pg/mL | inactive | 260.8 pg/mL | inactive | inactive | 463 pg/mL | inactive | inactive | <7.8 pg/mL
CC1(C)[C@H](O)CC[C@]2(C)[C@H]3CC=C4[C@@H]5C[C@](C)(C(=O)O)C[C@H](O)[C@]5(C)CC[C@@]4(C)[C@]3(C)CC[C@@H]12 [TRIPTOCALLIC ACID D] | inactive | <7.8 pg/mL | <7.8 pg/mL | <7.8 pg/mL | inactive | <7.8 pg/mL | inactive | inactive | 793.2 pg/mL | inactive | inactive | <7.8 pg/mL
CC1(C)C(=O)CC[C@]2(C)[C@H]3CC=C4[C@@H]5C[C@]6(C)C[C@@H](OC6=O)[C@]5(C)CC[C@@]4(C)[C@]3(C)CC[C@@H]12 [WILFORLIDE B] | inactive | <7.8 pg/mL | <7.8 pg/mL | <7.8 pg/mL | inactive | 451.1 pg/mL | inactive | inactive | 1477.6 pg/mL | inactive | inactive | <7.8 pg/mL
CC1(C)[C@@H](O)CC[C@]2(C)[C@H]3CC=C4[C@@H]5C[C@](C)(C(=O)O)C[C@H](O)[C@]5(C)CC[C@@]4(C)[C@]3(C)CC[C@@H]12 [MAYTENFOLIC ACID] | – | <7.8 pg/mL | <7.8 pg/mL | <7.8 pg/mL | – | 76.1 pg/mL | – | – | 380 pg/mL | – | – | <7.8 pg/mL
CC(=O)OC[C@]12[C@H](OC(C)=O)[C@H](OC(C)=O)[C@@H]3[C@@H](OC(C)=O)[C@@]14O[C@@]3(C)COC(=O)c1cccnc1C(C)C(C)C(=O)O[C@@H]([C@H](OC(C)=O)[C@@H]2OC(=O)c1ccccc1)[C@]4(C)O (stereo partly specified) [MAYTEINE] | inactive | 14.7 pg/mL | 14.3 pg/mL | 22 pg/mL | inactive | 1576.2 pg/mL | inactive | inactive | 1245.2 pg/mL | inactive | inactive | 24.6 pg/mL
CC(=O)OC[C@]12[C@H](OC(=O)c3ccccc3)[C@H](OC(C)=O)[C@@H]3[C@@H](OC(C)=O)[C@@]14O[C@@]3(C)COC(=O)c1cccnc1C(C)C(C)C(=O)O[C@@H]([C@H](OC(C)=O)[C@@H]2OC(=O)c1ccccc1)[C@]4(C)O (stereo partly specified) [EBENIFOLINE E III] | inactive | <7.8 pg/mL | <7.8 pg/mL | <7.8 pg/mL | inactive | <7.8 pg/mL | inactive | inactive | <7.8 pg/mL | inactive | inactive | <7.8 pg/mL
CC1(C)[C@H](O)CC[C@]2(C)[C@H]3CC=C4[C@@H]5C[C@@]6(C)C[C@H](OC6=O)[C@]5(C)CC[C@@]4(C)[C@]3(C)CC[C@@H]12 [ABRUSLACTONE A] | inactive | 28.3 pg/mL | <7.8 pg/mL | <7.8 pg/mL | inactive | 777.2 pg/mL | inactive | inactive | 22.5 pg/mL | inactive | inactive | 22.7 pg/mL
COc1c(O)cc([C@H]2Oc3cc(O)cc(O)c3C[C@H]2O)cc1O | inactive | <7.8 pg/mL | <7.8 pg/mL | <7.8 pg/mL | inactive | 662.9 pg/mL | inactive | inactive | <7.8 pg/mL | inactive | inactive | <7.8 pg/mL
COc1c(O)cc([C@H]2Oc3cc(O)cc(O)c3C(=O)[C@H]2O)cc1O | inactive | <7.8 pg/mL | <7.8 pg/mL | <7.8 pg/mL | inactive | 470.4 pg/mL | inactive | inactive | 279.4 pg/mL | inactive | inactive | <7.8 pg/mL
C[C@@H]1[C@H]2C3=CC[C@@H]4[C@@]5(C)CC[C@@H](O)C(C)(C)[C@@H]5CC[C@@]4(C)[C@]3(C)CC[C@@]2(C)[C@@H](O)C[C@H]1C(=O)O [TRIPTOCALLIC ACID A] | inactive | <7.8 pg/mL | <7.8 pg/mL | <7.8 pg/mL | inactive | 10.6 pg/mL | inactive | inactive | 705.7 pg/mL | inactive | inactive | <7.8 pg/mL
COc1c(O)cc([C@H]2Oc3c(c(O)cc(O)c3[C@H]3c4c(O)cc(O)cc4O[C@H](c4ccc(O)cc4)[C@@H]3O)C[C@H]2O)cc1O [OURATEAPROANTHOCYANIDIN A] | inactive | <7.8 pg/mL | <7.8 pg/mL | <7.8 pg/mL | inactive | 174.4 pg/mL | inactive | inactive | 28.1 pg/mL | inactive | inactive | <7.8 pg/mL
COc1cc(C(=O)O[C@@H]2C[C@](C)(O)[C@H]3[C@H](O[C@@H]4O[C@H](CO)[C@@H](O)[C@H](O)[C@H]4O)OC=C[C@H]32)ccc1O | inactive | <7.8 pg/mL | <7.8 pg/mL | <7.8 pg/mL | inactive | <7.8 pg/mL | inactive | inactive | <7.8 pg/mL | inactive | inactive | <7.8 pg/mL
C[C@H]1[C@H](C)CC[C@]2(CO)CC[C@]3(C)C(=CC[C@@H]4[C@@]5(C)CC[C@H](OC(=O)/C=C/c6ccc(O)c(O)c6)C(C)(C)[C@@H]5CC[C@]43C)[C@H]12 | inactive | <7.8 pg/mL | <7.8 pg/mL | <7.8 pg/mL | inactive | 607.1 pg/mL | inactive | inactive | 28.5 pg/mL | inactive | inactive | 27.9 pg/mL
COc1c(O)cc(-c2oc3cc(O)cc(O)c3c(=O)c2O)cc1O [MEARNSETIN] | inactive | <7.8 pg/mL | 14.3 pg/mL | 31.3 pg/mL | inactive | 203.4 pg/mL | inactive | inactive | 783.6 pg/mL | inactive | inactive | <7.8 pg/mL
CC1(C)[C@H](O)CC[C@]2(C)[C@H]3CC=C4[C@@H]5C[C@](C)(C(=O)O)C[C@@H](O)[C@]5(C)CC[C@@]4(C)[C@]3(C)CC[C@@H]12 | inactive | <7.8 pg/mL | <7.8 pg/mL | <7.8 pg/mL | inactive | 16.2 pg/mL | inactive | inactive | 32.2 pg/mL | inactive | inactive | <7.8 pg/mL
